pEC50: −log10 of the molar value. Active and inactive are the calls of the source. The rule behind the calls is not given here.
Tests used:
[1] = Activation of HUVEC-derived soluble guanylate cyclase expressed in CHOK1 cells assessed as increase in cGMP production after 1 hr by HTRF assay; type: cell-based
Outline: (§1)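 High-throughput assay in Chinese hamster ovary cells expressing sGC. cGMP was measured across a dose range. EC50 and Emax (maximal cGMP produced) were taken from the dose-response curve.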

Homo sapiens [2] = organism: Homo sapiens; assay: Activation of HUVEC-derived soluble guanylate cyclase expressed in CHOK1 cells assessed as increase in cGMP production after 1 hr by HTRF assay relative to 1-{6-[5-chloro-2-({4-[trans-4-(trifluoromethyl)cyclohexyl]-benzyl}oxy)phenyl)pyridin-2-yl)-5-(trifluoromethyl)-1H-pyrazole-4-carboxylic acid; type: cell-based; outline: as §1
[3] = Activation of soluble guanylate cyclase in human GTM3 cells assessed as increase in cGMP production after 30 mins by fluorescence assay; type: cell-based
Outline: (§2)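 Immortalized glaucomatous trabecular meshwork (GTM-3) cells expressing endogenous levels of sGC were used. cGMP was read across a dose range. EC50 and Emax were derived from the dose-response curve.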

Homo sapiens [4] = organism: Homo sapiens; assay: Activation of soluble guanylate cyclase in human GTM3 cells assessed as increase in cGMP production after 30 mins by fluorescence assay relative to 1-{6-[5-chloro-2-({4-[trans-4-(trifluoromethyl)cyclohexyl]-benzyl}oxy)phenyl)pyridin-2-yl)-5-(trifluoromethyl)-1H-pyrazole-4-carboxylic acid; type: cell-based; outline: as §2
Oryctolagus cuniculus [5] = assay: Toxicity in New Zealand albino rabbit assessed as conjunctival hyperemia at 30 ug administered as single topical dose measured up to 24 hrs post dose; details: in vivo, topical_or_ocular
Oryctolagus cuniculus [6] = assay: Toxicity in New Zealand albino rabbit assessed as excessive blinking at 30 ug administered as single topical dose measured up to 24 hrs post dose; details: in vivo, topical_or_ocular
Cynomolgus monkey = assay: Reduction of intraocular pressure in laser-induced ocular hypertensive cynomolgus monkey at 30 ug administered as single topical dose measured after 6 to 24 hrs; type: functional; details: Macaca fascicularis

Row | Compound | pEC50 ([1]; CHO-K1, 1 h) | Emax (Homo sapiens [2]) | Emax (Homo sapiens [4]) | further results
1 | Cc1cc(C2CCN(C(=O)C3CC3)CC2)ccc1OCc1ccsc1-c1cccc(-n2ncc(C(=O)O)c2C(F)(F)F)n1 | 8.35 | 102% |  | 
2 | Cc1cc(C2CCN(C(=O)C3CC3)CC2)ccc1OCc1c(C)csc1-c1cccc(-n2ncc(C(=O)O)c2C(F)(F)F)n1 | > 9.30 | 100% | 100% | pEC50 ([3]; Homo sapiens, GTM3, 0.5 h): 7.40
3 | Cc1cc(C2CCN(CC3CC3)CC2)ccc1OCc1ccsc1-c1cccc(-n2ncc(C(=O)O)c2C(F)(F)F)n1 | 6.37 | 88% |  | 
4 | CCc1cc(COc2ccc(C3CCN(C(=O)C4CC4)CC3)cc2C)c(-c2cccc(-n3ncc(C(=O)O)c3C(F)(F)F)n2)s1 | 8.70 | 103% | 68% | pEC50 ([3]; Homo sapiens, GTM3, 0.5 h): 6.74
5 | Cc1cc(C2CCN(C(=O)C3CC3)CC2)ccc1OCC1=C(c2cccc(-n3ncc(C(=O)O)c3C(F)(F)F)n2)CCCC1 | 9.46 | 101% | 110% | pEC50 ([3]; Homo sapiens, GTM3, 0.5 h): 7.07
6 | CCC(=O)N1CCC(c2ccc(OCc3ccsc3-c3cccc(-n4ncc(C(=O)O)c4C(F)(F)F)n3)cc2)CC1 | 7.60 | 101% |  | 
7 | O=C(Nc1ccc(S(=O)(=O)N2CCOCC2)cc1)c1cc(Cl)ccc1NS(=O)(=O)c1ccc(Cl)s1 | 6.06 | 95% |  | 
8 | CCc1csc(-c2cccc(-n3ncc(C(=O)O)c3C(F)(F)F)n2)c1COc1ccc(C2CCN(C(=O)C3CC3)CC2)cc1C | 8.22 | 105% | 70% | pEC50 ([3]; Homo sapiens, GTM3, 0.5 h): 6.80
9 | CCc1cc(OCC2=C(c3cccc(-n4ncc(C(=O)O)c4C(F)(F)F)n3)CCCC2(C)C)ccc1C1CCN(C(=O)C2CC2)CC1 | 9.00 | 99% | 71% | pEC50 ([3]; Homo sapiens, GTM3, 0.5 h): 6.85
10 | Cc1cc(C2CCNCC2)ccc1OCc1ccsc1-c1cccc(-n2ncc(C(=O)O)c2C(F)(F)F)n1 | 5.38 | 73% |  | 
11 | Cc1cc(COc2ccc(C3CCN(C(=O)C4CC4)CC3)cc2C)c(-c2cccc(-n3ncc(C(=O)O)c3C(F)(F)F)n2)s1 | > 10.00 | 101% | 100% | pEC50 ([3]; Homo sapiens, GTM3, 0.5 h): 7.28
12 | Cc1c(C(=O)O)cnn1-c1nc(-c2cccc(C(F)(F)F)c2)cs1 | 6.79 | 105% |  | 
13 | Cc1cc(C2CCN(C(=O)C3CC3)CC2)ccc1OCc1cc(Cl)sc1-c1cccc(-n2ncc(C(=O)O)c2C(F)(F)F)n1 | 9.82 | 99% | 97% | pEC50 ([3]; Homo sapiens, GTM3, 0.5 h): 6.28
14 | Cc1cc(C2CCN(C(=O)C3CC3)CC2)ccc1OCC1=C(c2cccc(-n3ncc(C(=O)O)c3C(F)(F)F)n2)CCC1 | 8.60 | 101% |  | 
15 | Cc1cc(C2CCN(C(=O)C3CC3)CC2)ccc1OC1CCc2cccc(-c3cccc(-n4ncc(C(=O)O)c4C(F)(F)F)n3)c21 (single isomer, unassigned; (+)) [listing 1 of 2 here] |  |  |  | pEC50 [1]: 9.00; pEC50 ([3]; Homo sapiens, GTM3, 0.5 h): 8.00
16 | CCc1cc(OCC2=C(c3cccc(-n4ncc(C(=O)O)c4C(F)(F)F)n3)CCCC2C)ccc1C1CCN(C(=O)C2CC2)CC1 (single isomer, unassigned; (+)) [listing 1 of 2 here] |  |  |  | pEC50 [1]: 9.00; pEC50 [3]: 8.22; Activity (Oryctolagus cuniculus [5]): Toxic; Activity (Oryctolagus cuniculus [6]): Toxic
17 | Cc1cc(C2CCN(C(=O)C3CC3)CC2)ccc1NC1CCc2cccc(-c3cccc(-n4ncc(C(=O)O)c4C(F)(F)F)n3)c21 (single isomer, unassigned; (+)) [listing 1 of 2 here] |  |  |  | pEC50 [1]: > 9.30; pEC50 [3]: 8.52; Activity (Oryctolagus cuniculus [5]): Toxic; Activity (Oryctolagus cuniculus [6]): Toxic
18 | Cc1cc(C2CCN(C(=O)C3CC3)CC2)ccc1OC1CCc2cccc(-c3cccc(-n4cc(C(=O)O)cn4)n3)c21 (single isomer, unassigned; (+)) | 8.60 | 103% | 70% | pEC50 ([3]; Homo sapiens, GTM3, 0.5 h): 6.49
19 | CCc1cc(OCC2=C(c3cccc(-n4ncc(C(=O)O)c4C(F)(F)F)n3)CCCC2C)ccc1C1CCN(C(=O)C2CC2)CC1 (single isomer, unassigned; (+)) [listing 2 of 2 here] |  | 102% | 85% | 

Row | Compound | pEC50 ([1]; CHO-K1, 1 h) | Emax (Homo sapiens [2]) | Emax (Homo sapiens [4]) | further results
20 | CCc1cc(OCC2=C(c3cccc(-n4ncc(C(=O)O)c4C)n3)CCCC2C)ccc1C1CCN(C(=O)C2CC2)CC1 (single isomer, unassigned; (+)) |  | 101% | 120% | Activity (Cynomolgus monkey): Active
21 | Cc1cc(C2CCN(C(=O)C3CC3)CC2)ccc1NC1CCc2cccc(-c3cccc(-n4ncc(C(=O)O)c4C(F)(F)F)n3)c21 (single isomer, unassigned; (+)) [listing 2 of 2 here] |  | 100% | 89% | 
22 | Cc1cc(C2CCN(C(=O)C3CC3)CC2)ccc1OC1CCc2cccc(-c3cccc(-n4ncc(C(=O)O)c4C(F)(F)F)n3)c21 (single isomer, unassigned; (+)) [listing 2 of 2 here] |  | 102% | 100% | 
23 | Cc1cc2c(c(-c3cccc(-n4ncc(C(=O)O)c4C(F)(F)F)n3)c1)C(Nc1ccc(C3CCN(C(=O)C4CC4)CC3)cc1C)CC2 (single isomer, unassigned; (+)) |  | 101% | 85% | 
24 | Cc1cc(C2CCN(C(=O)C3CC3)CC2)ccc1OC1CCc2cccc(-c3cccc(-n4ncc(C(=O)O)c4C(F)(F)F)n3)c21 (single isomer, unassigned; (-)) [listing 1 of 2 here] |  |  |  | pEC50 [1]: 8.15
25 | Cc1cc(C2CCN(C(=O)C3CC3)CC2)ccc1NC1CCc2cccc(-c3cccc(-n4ncc(C(=O)O)c4C(F)(F)F)n3)c21 (single isomer, unassigned; (-)) [listing 1 of 2 here] |  |  |  | pEC50 [1]: 7.43; pEC50 [3]: 5.92
26 | Cc1cc2c(c(-c3cccc(-n4ncc(C(=O)O)c4C(F)(F)F)n3)c1)C(Nc1ccc(C3CCN(C(=O)C4CC4)CC3)cc1C)CC2 (single isomer, unassigned; (-)) [listing 1 of 2 here] |  |  |  | pEC50 [1]: 7.62
27 | Cc1cc(C2CCN(C(=O)C3CC3)CC2)ccc1NC1CCc2cccc(-c3cccc(-n4ncc(C(=O)O)c4C(F)(F)F)n3)c21 (single isomer, unassigned; (-)) [listing 2 of 2 here] |  | 101% | 97% | 
28 | Cc1cc(C2CCN(C(=O)C3CC3)CC2)ccc1OC1CCc2cccc(-c3cccc(-n4ncc(C(=O)O)c4C(F)(F)F)n3)c21 (single isomer, unassigned; (-)) [listing 2 of 2 here] |  | 100% |  | 
29 | Cc1cc2c(c(-c3cccc(-n4ncc(C(=O)O)c4C(F)(F)F)n3)c1)C(Nc1ccc(C3CCN(C(=O)C4CC4)CC3)cc1C)CC2 (single isomer, unassigned; (-)) [listing 2 of 2 here] |  | 99% |  | 
30 | Cc1cc(C2CCN(C(=O)C3CC3)CC2)ccc1NC1CCc2cccc(-c3cccc(-n4ncc(C(=O)O)c4C)n3)c21 (stereo in doubt; (+)-23) |  | 104% | 106% | Activity (Cynomolgus monkey): Active
31 | CCc1cc(OCC2=C(c3cccc(-n4ncc(C(=O)O)c4C(F)(F)F)n3)CCCC2C)ccc1C1CCN(C(=O)C2CC2)CC1 (stereo in doubt; (-)-17) [listing 1 of 2 here] |  |  |  | pEC50 [1]: 8.05; pEC50 [3]: 6.77
32 | CCc1cc(OCC2=C(c3cccc(-n4ncc(C(=O)O)c4C(F)(F)F)n3)CCCC2C)ccc1C1CCN(C(=O)C2CC2)CC1 (stereo in doubt; (-)-17) [listing 2 of 2 here] |  | 100% | 63% | 
33 | Cc1cc(C2CCN(C(=O)C3CC3)CC2)ccc1NC1CCc2cccc(-c3cccc(-n4ncc(C(=O)O)c4C)n3)c21 (stereo in doubt; (-)-23) [listing 1 of 2 here] |  |  |  | pEC50 [1]: 7.77; pEC50 [3]: 6.31
34 | Cc1cc(C2CCN(C(=O)C3CC3)CC2)ccc1NC1CCc2cccc(-c3cccc(-n4ncc(C(=O)O)c4C)n3)c21 (stereo in doubt; (-)-23) [listing 2 of 2 here] |  | 102% | 82% | 
35 | CCc1cc(OCC2=C(c3cccc(-n4ncc(C(=O)O)c4C)n3)CCCC2C)ccc1C1CCN(C(=O)C2CC2)CC1 (stereo in doubt; (-)-24) [listing 1 of 2 here] |  |  |  | pEC50 [1]: 8.52
36 | CCc1cc(OCC2=C(c3cccc(-n4ncc(C(=O)O)c4C)n3)CCCC2C)ccc1C1CCN(C(=O)C2CC2)CC1 (stereo in doubt; (-)-24) [listing 2 of 2 here] |  | 101% |  | 
37 | O=C(O)CCCCN(CCc1ccccc1OCc1ccc(CCc2ccccc2)cc1)Cc1ccc(C(=O)O)cc1 [CINACIGUAT] | 9.00 | 93% | 15% | pEC50 ([3]; Homo sapiens, GTM3, 0.5 h): 8.40
